Measurements from publication PMC4615699 (Cell, 2015).
One block for each molecule: values may come before it.

Assays:
[1] = biological target: PTGS1 (Mus musculus, UniProt P22437); assay: In situ competitive SILAC profiling of A-DA labeling, PTGS1 in Neuro2a cells; format: cell-based; settings: drug 25 μM, A-DA 5 μM, 30 min
[2] = biological target: T1, recombinant, purified human NUCB1 (hNUCB1) (Homo sapiens, UniProt Q02818); assay: NUCB1 FluoPol assay with Fl-AEA probe; format: binding; settings: for suppression of the NUCB1-FluoPol signal by lipids: concentration-dependent
T1 sequence (Q02818 27-461): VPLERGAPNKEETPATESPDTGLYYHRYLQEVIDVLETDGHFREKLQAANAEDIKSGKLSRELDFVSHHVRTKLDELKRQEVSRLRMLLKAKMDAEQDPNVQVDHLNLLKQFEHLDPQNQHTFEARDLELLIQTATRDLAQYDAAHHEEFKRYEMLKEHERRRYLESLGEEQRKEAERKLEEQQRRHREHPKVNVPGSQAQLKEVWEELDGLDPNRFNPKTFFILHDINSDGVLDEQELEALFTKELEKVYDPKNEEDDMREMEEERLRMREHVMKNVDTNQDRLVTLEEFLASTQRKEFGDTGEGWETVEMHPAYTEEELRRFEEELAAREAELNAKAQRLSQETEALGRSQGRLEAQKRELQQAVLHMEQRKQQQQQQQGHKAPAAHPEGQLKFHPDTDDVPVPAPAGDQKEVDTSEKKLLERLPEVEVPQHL
How it was run: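 Fluorescence polarization readout using purified recombinant human NUCB1 and fluorescent arachidonoyl probe Fl-AEA. Lipid competitors were titrated for concentration-dependent loss of polarization signal. Mean ± SD from at least three independent experiments.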

[3] = biological target: T2, NUCB1 (Homo sapiens, UniProt Q02818); format: binding; settings: AEA-DA 5.0 μM; lipids 20×
T2 sequence (Q02818 27-461): T1 sequence (Q02818 27-461)
How it was run: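 Performed in vitro in lysates of NUCB1-transfected HEK293T cells, with AEA-DA probe and lipid competitors. Labeled proteomes (1.0 mg/mL) were CuAAC-conjugated to rhodamine-azide for 1 h at room temperature, quenched in SDS loading buffer, separated on 10% SDS-PAGE and detected by in-gel fluorescence.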

[4] = biological target: NENF (Homo sapiens, UniProt Q9UMX5); format: binding; settings: competitors 1–100 μM; NENF-transfected HEK293T lysates
Sequence of NENF (Q9UMX5 32-172, species assumed): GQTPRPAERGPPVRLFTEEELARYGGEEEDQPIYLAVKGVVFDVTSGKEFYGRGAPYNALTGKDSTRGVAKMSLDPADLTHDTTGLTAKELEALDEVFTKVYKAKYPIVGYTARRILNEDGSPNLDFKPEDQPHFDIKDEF

[5] = biological target: DHRS1 (Mus musculus, UniProt Q99L04); assay: In situ AEA-DA competition with lipid competitor AEA, DHRS1; format: cell-based; settings: competitor 200 μM
[6] = biological target: PTGR2 (Mus musculus, UniProt Q8VDQ1); assay: In situ AEA-DA competition with lipid competitor AEA, PTGR2; format: cell-based; settings: competitor 200 μM
[7] = biological target: ABCB1B (Mus musculus, UniProt P06795); assay: In situ drug profiling with lipid probes, ABCB1B in Neuro2a cells; format: cell-based
Sequence of ABCB1B (P06795 whole entry): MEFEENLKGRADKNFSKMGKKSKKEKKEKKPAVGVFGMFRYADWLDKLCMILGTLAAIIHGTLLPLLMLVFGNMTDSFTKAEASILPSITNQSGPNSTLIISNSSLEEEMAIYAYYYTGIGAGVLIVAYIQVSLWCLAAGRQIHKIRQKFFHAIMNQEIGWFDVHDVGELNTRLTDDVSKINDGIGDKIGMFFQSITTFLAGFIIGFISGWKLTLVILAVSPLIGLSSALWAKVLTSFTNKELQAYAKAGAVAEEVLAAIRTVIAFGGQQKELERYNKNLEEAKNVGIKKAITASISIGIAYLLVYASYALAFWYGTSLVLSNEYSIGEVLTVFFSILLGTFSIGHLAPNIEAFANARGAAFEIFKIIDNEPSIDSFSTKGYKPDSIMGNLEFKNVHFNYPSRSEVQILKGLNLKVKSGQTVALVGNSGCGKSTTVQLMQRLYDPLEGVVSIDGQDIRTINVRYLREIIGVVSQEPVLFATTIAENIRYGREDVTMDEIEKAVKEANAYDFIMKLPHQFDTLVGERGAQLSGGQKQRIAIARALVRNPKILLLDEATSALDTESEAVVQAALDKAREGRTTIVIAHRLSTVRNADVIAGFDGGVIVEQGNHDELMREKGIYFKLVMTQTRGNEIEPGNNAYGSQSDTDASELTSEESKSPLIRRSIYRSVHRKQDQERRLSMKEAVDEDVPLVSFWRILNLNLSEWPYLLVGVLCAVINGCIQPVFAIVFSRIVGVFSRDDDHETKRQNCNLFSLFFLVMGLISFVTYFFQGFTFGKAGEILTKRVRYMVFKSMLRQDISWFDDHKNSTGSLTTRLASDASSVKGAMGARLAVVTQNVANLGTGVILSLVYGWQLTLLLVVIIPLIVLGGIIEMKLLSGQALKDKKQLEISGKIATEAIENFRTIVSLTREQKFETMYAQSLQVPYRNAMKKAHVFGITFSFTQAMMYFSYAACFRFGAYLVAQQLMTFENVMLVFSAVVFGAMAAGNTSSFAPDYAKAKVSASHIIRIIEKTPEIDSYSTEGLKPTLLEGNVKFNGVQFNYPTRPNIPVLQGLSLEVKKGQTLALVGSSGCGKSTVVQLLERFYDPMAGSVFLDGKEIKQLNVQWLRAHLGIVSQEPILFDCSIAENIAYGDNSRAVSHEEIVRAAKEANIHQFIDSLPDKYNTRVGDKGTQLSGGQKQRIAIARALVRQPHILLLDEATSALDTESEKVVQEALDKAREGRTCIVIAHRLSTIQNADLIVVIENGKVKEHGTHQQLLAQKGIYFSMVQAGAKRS

[8] = test system: A549 cells treated with PMA; assay: PMA-stimulated prostaglandin production in A549 cells; format: cell-based, human
[9] = biological target: NAMPT (Mus musculus, UniProt Q99KQ4); settings: 25 μM, AEA-DA 5 μM, Neuro2a
[10] = test system: PMA-stimulated A549 cells; assay: Conversion of exogenous AEA to PGF2α-EA in PMA-stimulated A549 cells; format: cell-based, human; settings: AEA 20 μM, 30 min; MJN228, KML110 5 and 25 μM; others 25 μM
How it was run: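 A549 cells stimulated with PMA were treated with test compound or DMSO. Exogenous AEA (20 μM, 30 min) was then added and prostamide PGF2α-EA formation was measured. Mean ± SEM, n = 3-4 per group.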

[11] = biological target: T2, NUCB1; format: binding; settings: read-out: IC50, blockade of AEA-DA probe labeling of NUCB1; AEA-DA 5 μM; NUCB1 0.25 μM in HEK293T lysates 0.75 mg/mL
[12] = biological target: T3, NUCB1 (Mus musculus, UniProt Q02819); format: cell-based; settings: Neuro2a cells; for reductions in lipid probe enrichment of NUCB1: 25 μM
T3 sequence (Q02819 26-459): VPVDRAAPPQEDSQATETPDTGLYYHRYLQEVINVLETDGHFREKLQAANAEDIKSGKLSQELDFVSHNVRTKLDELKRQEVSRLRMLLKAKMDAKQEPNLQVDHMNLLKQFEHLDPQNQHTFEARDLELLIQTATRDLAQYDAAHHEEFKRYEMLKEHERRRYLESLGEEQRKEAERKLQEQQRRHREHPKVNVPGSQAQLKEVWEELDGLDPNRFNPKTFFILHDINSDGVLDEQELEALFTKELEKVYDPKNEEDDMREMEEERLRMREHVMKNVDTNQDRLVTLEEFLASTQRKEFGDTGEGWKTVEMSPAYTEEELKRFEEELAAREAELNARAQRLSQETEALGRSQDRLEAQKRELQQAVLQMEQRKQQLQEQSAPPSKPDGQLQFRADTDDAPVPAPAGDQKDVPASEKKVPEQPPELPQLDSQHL

[13] = test system: purified recombinant FAAH; assay: Inhibition of purified recombinant FAAH; format: biochemical; settings: read-out: IC50 against purified recombinant FAAH
[14] = test system: Neuro2a cells; assay: Targeted metabolite; format: cell-based, mouse; settings: for elevations in NAEs (targeted MRM): 10 μM, 6 h
How it was run: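 Neuro2a cells were treated with test compound (10 μM) or DMSO for 6 h. Fatty acid amides (NAEs, NATs) were quantified by targeted MRM mass spectrometry. Mean ± SEM, n = 3-4 per group, compared against DMSO-treated cells.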

[15] = biological target: endogenous FAAH in Neuro2a lysates (Mus musculus, UniProt O08914); assay: Inhibition of endogenous FAAH in Neuro2a lysates; format: biochemical; settings: read-out: IC50 against endogenous FAAH in Neuro2a lysates
Sequence of endogenous FAAH in Neuro2a lysates (O08914 whole entry): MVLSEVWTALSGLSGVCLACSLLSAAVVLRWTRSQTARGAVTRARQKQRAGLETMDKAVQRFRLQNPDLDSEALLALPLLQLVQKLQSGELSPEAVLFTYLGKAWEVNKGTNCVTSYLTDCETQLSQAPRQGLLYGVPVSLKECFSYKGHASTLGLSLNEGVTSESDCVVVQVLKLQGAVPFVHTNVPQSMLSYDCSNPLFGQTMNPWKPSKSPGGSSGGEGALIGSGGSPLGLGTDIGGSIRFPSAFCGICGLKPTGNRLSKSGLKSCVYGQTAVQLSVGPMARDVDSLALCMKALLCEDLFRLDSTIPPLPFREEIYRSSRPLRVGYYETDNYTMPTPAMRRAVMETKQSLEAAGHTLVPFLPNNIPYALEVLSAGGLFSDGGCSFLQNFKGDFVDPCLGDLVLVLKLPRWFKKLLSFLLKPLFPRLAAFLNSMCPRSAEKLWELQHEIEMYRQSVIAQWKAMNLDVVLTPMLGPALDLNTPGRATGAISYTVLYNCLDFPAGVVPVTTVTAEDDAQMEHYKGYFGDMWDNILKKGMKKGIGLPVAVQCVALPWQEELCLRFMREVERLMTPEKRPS

[16] = test system: other AEA-DA-modified proteins; assay: Gel-based AEA-DA labeling of other proteins in HEK293T cell lysates; format: binding, human
[17] = biological target: NUCB1 (aa 53-68) (Mus musculus, UniProt Q02819); assay: isoTOP-ABPP mapping of AEA-DA-labeled NUCB1 peptide in Neuro2a cells; format: cell-based; settings: 50 μM compound, AEA-DA 50 μM
How it was run: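 Neuro2a cells were co-treated with AEA-DA (50 μM) and DMSO or test compound (50 μM), then UV-irradiated. Probe-labeled proteins were CuAAC-conjugated to TEV-cleavable azide-biotin tags, isotopically light for DMSO samples and heavy for compound samples. Probe-modified peptides were mapped by isoTOP-ABPP LC-MS/MS.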

[18] = test system: Neuro2a cells; assay: Untargeted LC-MS lipidomic analysis of compound-treated Neuro2a cells; format: cell-based, mouse; settings: 10 μM, 6 h, P < 0.0001
[19] = biological target: EBP (Mus musculus, UniProt P70245); assay: In situ drug profiling with lipid probes, EBP; format: cell-based; settings: 5 μM drug
Sequence of EBP (P70245 whole entry): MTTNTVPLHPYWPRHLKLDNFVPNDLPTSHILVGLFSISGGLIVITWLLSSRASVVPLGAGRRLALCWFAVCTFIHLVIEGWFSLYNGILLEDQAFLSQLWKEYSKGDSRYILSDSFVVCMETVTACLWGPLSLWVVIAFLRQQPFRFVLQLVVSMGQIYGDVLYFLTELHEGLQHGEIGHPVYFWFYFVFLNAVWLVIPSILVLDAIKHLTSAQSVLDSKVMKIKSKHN

[20] = biological target: TMEM97 (Mus musculus, UniProt Q8VD00); assay: In situ drug profiling with lipid probes, TMEM97; format: cell-based
Sequence of TMEM97 (Q8VD00 whole entry): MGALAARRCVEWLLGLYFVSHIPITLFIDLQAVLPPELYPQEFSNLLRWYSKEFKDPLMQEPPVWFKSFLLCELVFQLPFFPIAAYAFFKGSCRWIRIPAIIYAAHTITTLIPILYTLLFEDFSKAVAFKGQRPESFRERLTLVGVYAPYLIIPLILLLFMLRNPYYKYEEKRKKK

[21] = biological target: LSS (Homo sapiens, UniProt P48449); assay: In situ drug profiling with lipid probes, LSS; format: cell-based; settings: 5 μM drug
Sequence of LSS (P48449 whole entry): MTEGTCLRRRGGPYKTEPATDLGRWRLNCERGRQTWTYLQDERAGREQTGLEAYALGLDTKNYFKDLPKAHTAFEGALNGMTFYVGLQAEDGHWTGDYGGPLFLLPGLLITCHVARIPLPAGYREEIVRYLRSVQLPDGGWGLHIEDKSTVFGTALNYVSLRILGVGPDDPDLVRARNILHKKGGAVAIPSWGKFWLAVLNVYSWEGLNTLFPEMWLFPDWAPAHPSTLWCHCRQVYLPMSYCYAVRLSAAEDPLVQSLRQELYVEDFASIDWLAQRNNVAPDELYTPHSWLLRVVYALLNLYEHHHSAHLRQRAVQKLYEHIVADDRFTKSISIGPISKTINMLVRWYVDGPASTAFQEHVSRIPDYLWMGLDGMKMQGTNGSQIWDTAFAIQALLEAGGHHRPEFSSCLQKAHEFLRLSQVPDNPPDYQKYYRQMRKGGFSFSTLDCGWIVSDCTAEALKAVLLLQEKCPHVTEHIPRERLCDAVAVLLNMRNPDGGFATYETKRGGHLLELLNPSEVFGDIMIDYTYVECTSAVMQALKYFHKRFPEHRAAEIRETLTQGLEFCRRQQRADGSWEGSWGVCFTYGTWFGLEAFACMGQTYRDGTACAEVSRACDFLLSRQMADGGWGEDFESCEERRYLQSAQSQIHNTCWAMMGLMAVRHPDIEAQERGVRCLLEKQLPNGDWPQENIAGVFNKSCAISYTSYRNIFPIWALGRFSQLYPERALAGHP

[22] = biological target: recombinantly expressed TMEM97 (Homo sapiens, UniProt Q5BJF2); format: cell-based; settings: transfected HEK293T cells
Sequence of recombinantly expressed TMEM97 (Q5BJF2 whole entry): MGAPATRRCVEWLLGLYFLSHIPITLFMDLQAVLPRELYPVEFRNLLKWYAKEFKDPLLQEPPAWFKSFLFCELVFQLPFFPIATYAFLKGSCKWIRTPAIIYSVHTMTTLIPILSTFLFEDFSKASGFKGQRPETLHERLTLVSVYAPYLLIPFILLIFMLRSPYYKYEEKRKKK
How it was run: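 Transfected HEK293T cells (2.5 × 10^6 per 6-cm plate, grown 18-24 h) were washed in DPBS. They then received AEA-DA plus competitor or vehicle in serum-free media for 30 min at 37 °C, followed by 365 nm UV for 10 min at 4 °C. Lysates at 1.0 mg/mL were clicked to rhodamine-azide (TBTA, CuSO4, TCEP; 1 h, room temperature), resolved by 10% SDS-PAGE and read by in-gel fluorescence scanning.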

[23] = biological target: ferrochelatase (FECH) (Mus musculus, UniProt P22315); assay: In situ drug profiling with lipid probes, FECH; format: cell-based
[24] = biological target: PTGS2 (Homo sapiens, UniProt P35354); settings: drug 25 μM, A-DA 5 μM, 30 min, A549
Sequence of PTGS2 (P35354 18-604): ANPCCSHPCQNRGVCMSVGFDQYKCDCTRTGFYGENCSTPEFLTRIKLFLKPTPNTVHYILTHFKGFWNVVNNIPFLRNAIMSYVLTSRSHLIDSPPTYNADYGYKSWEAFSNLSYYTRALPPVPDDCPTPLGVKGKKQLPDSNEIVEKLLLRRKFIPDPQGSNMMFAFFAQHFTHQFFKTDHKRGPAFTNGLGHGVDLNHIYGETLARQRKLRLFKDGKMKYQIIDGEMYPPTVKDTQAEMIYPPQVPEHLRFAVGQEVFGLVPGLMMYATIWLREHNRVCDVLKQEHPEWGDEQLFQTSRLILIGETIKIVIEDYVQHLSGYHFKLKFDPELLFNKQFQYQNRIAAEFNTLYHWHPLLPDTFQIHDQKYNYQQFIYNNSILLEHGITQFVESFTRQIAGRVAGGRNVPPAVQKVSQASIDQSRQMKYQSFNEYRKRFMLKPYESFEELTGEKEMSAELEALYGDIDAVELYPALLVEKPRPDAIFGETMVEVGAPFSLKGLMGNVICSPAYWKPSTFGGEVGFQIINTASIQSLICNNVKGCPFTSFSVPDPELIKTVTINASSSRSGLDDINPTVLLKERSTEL

[25] = biological target: aldose reductase-related protein 2 (AKR1B8) (Mus musculus, UniProt P45377); assay: In situ competitive SILAC profiling of A-DA labeling, AKR1B8 in Neuro2a cells; format: cell-based; settings: drug 25 μM, A-DA 5 μM
Sequence of aldose reductase-related protein 2 (AKR1B8) (P45377 whole entry): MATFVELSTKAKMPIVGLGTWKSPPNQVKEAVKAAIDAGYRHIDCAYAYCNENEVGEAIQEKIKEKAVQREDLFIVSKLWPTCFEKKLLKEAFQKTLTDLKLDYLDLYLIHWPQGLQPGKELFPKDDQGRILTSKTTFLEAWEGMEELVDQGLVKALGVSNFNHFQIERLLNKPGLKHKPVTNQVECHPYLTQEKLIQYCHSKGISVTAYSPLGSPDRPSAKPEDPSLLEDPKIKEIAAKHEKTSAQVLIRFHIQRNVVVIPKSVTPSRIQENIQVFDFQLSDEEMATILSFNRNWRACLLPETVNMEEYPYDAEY

Sequence of PTGS1 (P22437 27-602): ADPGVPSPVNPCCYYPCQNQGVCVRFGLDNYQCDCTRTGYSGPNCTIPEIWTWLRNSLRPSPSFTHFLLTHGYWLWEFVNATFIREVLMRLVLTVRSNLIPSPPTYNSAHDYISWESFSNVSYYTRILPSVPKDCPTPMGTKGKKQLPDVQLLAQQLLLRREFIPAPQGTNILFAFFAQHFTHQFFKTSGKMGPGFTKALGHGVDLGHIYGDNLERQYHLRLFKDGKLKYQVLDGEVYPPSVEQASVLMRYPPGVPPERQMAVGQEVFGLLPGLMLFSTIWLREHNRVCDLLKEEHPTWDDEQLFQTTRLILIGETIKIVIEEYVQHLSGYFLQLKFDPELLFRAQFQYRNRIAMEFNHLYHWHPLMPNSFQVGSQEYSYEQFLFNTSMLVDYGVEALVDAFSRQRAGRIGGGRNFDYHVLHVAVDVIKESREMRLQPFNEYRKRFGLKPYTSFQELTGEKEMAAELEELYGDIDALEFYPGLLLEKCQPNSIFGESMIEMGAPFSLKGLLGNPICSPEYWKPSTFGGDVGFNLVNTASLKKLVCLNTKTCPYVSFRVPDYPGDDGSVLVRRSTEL

competition of A-DA labeling of PTGS1 [1]: competitively blocked
SMILES: CC(C(=O)O)c1ccc(-c2ccccc2)c(F)c1 (racemic) [(±)-flurbiprofen]

SMILES: CCCCC/C=C\C/C=C\C/C=C\C/C=C\CCCC(=O)OC(CO)CO [2-AG, 2-arachidonoyl glycerol]
suppression of the NUCB1-FluoPol signal by lipids ([2]; Fl-AEA 0.5 μM, NUCB1 1.0 μM): Concentration-dependent suppression
blockade of AEA-DA probe labeling of recombinant NUCB1 by lipids [3]: preferentially blocked

competition of AEA-DA probe labeling of recombinant NENF [4]: competitively blocked
suppression of FluoPol signal by competitive lipid ([2]; 20 μM competitor, Fl-AEA 0.5 μM, NUCB1 1.0 μM): significantly suppressed
suppression of the NUCB1-FluoPol signal by lipids ([2]; Fl-AEA 0.5 μM, NUCB1 1.0 μM): Concentration-dependent suppression
blockade of AEA-DA probe labeling of recombinant NUCB1 by lipids [3]: preferentially blocked
SMILES: CCCCC/C=C\C/C=C\C/C=C\C/C=C\CCCC(=O)O [AA, arachidonic acid]

SMILES: CCCCC/C=C\C/C=C\C/C=C\C/C=C\CCCC(=O)NCCO [AEA, N-arachidonoyl ethanolamine]
competition of DHRS1 probe labeling [5]: competed
competition of PTGR2 probe labeling [6]: competed
suppression of the NUCB1-FluoPol signal by lipids ([2]; Fl-AEA 0.5 μM, NUCB1 1.0 μM): Concentration-dependent suppression
blockade of AEA-DA probe labeling of recombinant NUCB1 by lipids [3]: preferentially blocked

competition of probe-labeling of ABCB1B ([7]; 25 μM, AEA-DA 5 μM, Neuro2a): competed
competition of probe-labeling of NAMPT [9]: competed
SMILES: O=C(/C=C/c1cccnc1)NCCCCC1CCN(C(=O)c2ccccc2)CC1 [FK-866]
PMA-stimulated generation of PGE2 [8]: no effect
PMA-stimulated generation of TXB2 [8]: complete suppression

SMILES: CCCCC/C=C\C/C=C\C/C=C\C/C=C\CCCC(=O)NCCCCCNC(=O)c1ccc(-c2c3ccc(=[N+](C)C)cc-3oc3cc(N(C)C)ccc23)c(C(=O)[O-])c1 [Fl-AEA]
binding of probe to hNUCB1 (increase in FluoPol signal) [2]: bound

IC50 [11]: 9.6 µM
reductions in lipid probe enrichment of NUCB1 [12]: 3-5 fold
IC50 [13]: > 100 µM
IC50 [15]: > 100 µM
SMILES: CN1CCN(C(=O)c2c(-c3ccccc3)c3cc([N+](=O)[O-])ccc3n2C)CC1 [KML110]
conversion of exogenous AEA to PGF2α-EA [10]: suppress
cellular concentrations of NAEs and NATs [14]: elevated
elevations in NAEs (targeted MRM) [14]: elevations

IC50 [11]: 3.3 µM
selectivity for NUCB1 among ∼400 AEA-DA probe targets ([12]; 10 μM, AEA-DA 5 μM): most competed protein
reductions in lipid probe enrichment of NUCB1 [12]: 3-5 fold
concentration inhibiting lipid probe binding to NUCB1 (as low as) [12]: ≤ 10 µM
concentration of near-maximal inhibition of lipid probe binding to NUCB1 [12]: ~25 µM
reduction of signals of AEA-DA-labeled NUCB1 peptide (aa 53-68) [17]: > 5 fold
IC50 [13]: > 100 µM
IC50 [15]: > 100 µM
SMILES: CN1CCN(C(=O)c2[nH]c3ccc([N+](=O)[O-])cc3c2-c2ccccc2)CC1 [MJN228]
conversion of exogenous AEA to PGF2α-EA [10]: suppress
disruption of other arachidonoyl probe-protein interactions ([16]; HEK293T cell lysates): did not appear to disrupt
elevation of metabolites (NAEs and NATs) versus DMSO [18]: ≥ 2 fold
cellular concentrations of NAEs and NATs [14]: elevated
elevations in NAEs (targeted MRM) [14]: elevations

SMILES: O=C(Nc1cccnn1)N1CCC(=Cc2cccc(Oc3ccc(C(F)(F)F)cn3)c2)CC1 [PF-7845]
cellular concentrations of NAEs and NATs [14]: elevated

SMILES: C=CC1=C(C)c2cc3[nH]c(cc4nc(cc5[nH]c(cc1n2)c(C)c5CCC(=O)O)C(CCC(=O)O)=C4C)c(C)c3C=C [Pp-IX, protoporphyrin IX]
competition of AEA-DA probe labeling of recombinant NENF [4]: inhibited

competition of EBP [19]: prominent off-targets
competition of TMEM97 ([20]; 5 μM drug): prominent off-targets
competition of LSS [21]: fully competed
blockade of AEA-DA probe labeling of recombinant TMEM97 [22]: block
SMILES: C=CCN(C)CCCCCCOc1ccc(C(=O)c2ccc(Br)cc2)c(F)c1 [Ro 48-8071]

concentration blocking arachidonoyl probe labeling of ABCB1B (as low as) [7]: ≤ 0.5 µM
concentration blocking arachidonoyl probe labeling of TMEM97 (as low as) [20]: ≤ 0.5 µM
blockade of AEA-DA probe labeling of recombinant TMEM97 [22]: block
concentration blocking arachidonoyl probe labeling of FECH (as low as) [23]: ≤ 0.5 µM
SMILES: COc1cc2c(cc1OC)CN(CCc1ccc(NC(=O)c3cccc4c(=O)c5cccc(OC)c5[nH]c34)cc1)CC2 [elacridar]

SMILES: C=CC1=C(C)c2cc3[n-]c(cc4[n-]c(cc5nc(cc1n2)C(C)=C5C=C)c(C)c4CCC(=O)O)c(CCC(=O)O)c3C.[Cl-].[Fe+3] [hemin]
competition of AEA-DA probe labeling of recombinant NENF [4]: inhibited
effect on other AEA-DA-modified proteins detected by SDS-PAGE ([16]; NENF-transfected HEK293T lysates): unaffected

SMILES: CS(=O)(=O)c1ccc(C2=C(c3ccccc3)C(=O)OC2)cc1 [rofecoxib]
conversion of exogenous AEA to PGF2α-EA [10]: blocked
competition of A-DA labeling of PTGS2 [24]: disrupted
reduction in A-DA labeling of AKR1B8 [25]: strong reductions
